What was measured:
[1] = molecular target: T1, SAM-TIR protein (human SARM1) (Homo sapiens, UniProt Q6SZW1); assay: Washout assay with plate-bound SAM-TIR; type: biochemical; settings: 2 h treatment, plates rinsed, assayed 60 min after removal of compound
T1 sequence (Q6SZW1 408-700): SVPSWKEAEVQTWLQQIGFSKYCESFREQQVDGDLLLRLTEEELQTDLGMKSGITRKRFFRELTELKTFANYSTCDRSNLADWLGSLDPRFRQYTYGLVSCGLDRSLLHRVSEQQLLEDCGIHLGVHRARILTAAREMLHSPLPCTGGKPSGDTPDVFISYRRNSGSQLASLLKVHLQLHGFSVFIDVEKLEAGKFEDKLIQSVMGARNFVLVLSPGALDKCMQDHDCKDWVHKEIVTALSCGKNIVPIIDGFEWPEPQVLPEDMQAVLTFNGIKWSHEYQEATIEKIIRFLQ
Procedure, shortened: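 SAM-TIR lysate (30 µg/ml total protein) was captured via its Strep-tag on Strep-Tactin XT plates, and unbound material was rinsed off. Bound enzyme was exposed to test compound for 2 h, rinsed, then held in assay solution without NAD+ for 0, 10 or 60 min. Wells were rinsed again, and activity was started by adding NAD+. A reversible reference inhibitor was run alongside.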

mouse DRG neurons = assay: Axon degeneration assay after axotomy in mouse DRG cultures; type: cell-based; settings: 3 h pulse at 10 µM, compound removed, axotomy immediately; examined 16-72 h
Procedure, shortened: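 Embryonic day 13.5 C57BL/6J mouse DRGs were trypsin/EDTA-dissociated (37°C, 15 min) and spot-plated at 5000 cells/well on poly-D-lysine/laminin in Neurobasal/B27 with NGF, uridine and fluorodeoxyuridine. At DIV 6–7, cultures got a 3 h pulse of test compound at 10 µM (from 10 mM DMSO stock; […] DMSO final). Compound was rinsed out, […]. Axons were manually cut with a micro-blade, then PFA-fixed and immunostained.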

Ic1cccc2cnccc12 [DSRM-3716]
SARM1 inhibition after compound removal [1]: Substantial loss of inhibition | axonal protection after compound removal (mouse DRG neurons): completely lost

From article PMC8634121 (Brain, 2021)
